Assay results from ChEMBL document CHEMBL3352137, “Modification on ursodeoxycholic acid (UDCA) scaffold. discovery of bile acid derivatives as selective agonists of cell-surface G-protein coupled bile acid receptor 1 (GP-BAR1)” (J Med Chem, 2014).
Activity calls are given as the source filed them. The calls are words filed in the database; no cut-off is given here.

Columns and labels:
Mus musculus [1] = test: Induction of FXR-mediated BSEP mRNA expression in CD1 mouse liver at 64 mg/kg, po measured 24 hrs post dose by real-time PCR method; assay type: functional, organism-based; set-up: dose 64 mg/kg
How it was run: (§1)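 Male CD1 mice (n = 3, 4) received a single oral dose of 64 mg/kg. Liver and ileum were collected at 6 or 24 h (3, 6 and 24 h also stated). Target mRNA was measured by SYBR real-time PCR (0.2 μM primers, 10 ng template, 40 cycles of 95 °C 20 s / 60 °C 30 s), with all reactions in triplicate. Comparison was versus control mice.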

Mus musculus [2] = test: Induction of FXR-mediated OST mRNA expression in CD1 mouse liver at 64 mg/kg, po measured 24 hrs post dose by real-time PCR method; assay type: functional, organism-based; set-up: dose 64 mg/kg; how it was run: as §1
Mus musculus [3] = test: Effect on body weight loss in CD1 mouse model of ANIT-induced cholestasis at 64 mg/kg, po; assay type: functional, organism-based; set-up: dose 64 mg/kg
Mus musculus [4] = test: Effect on plasma bile acid level in CD1 mouse model of ANIT-induced cholestasis at 64 mg/kg, po; assay type: functional, organism-based; set-up: dose 64 mg/kg
[5] = biological target: T1, Bile acid receptor (Homo sapiens) (UniProt Q96RI1); test: Agonist activity at FXR (unknown origin) expressed in human HepG2 cells assessed as stimulation of FXR response element IR1-mediated receptor transactivation at 50 uM in presence of CDCA by luciferase reporter gene assay; assay type: cell-based
T1 sequence (whole entry): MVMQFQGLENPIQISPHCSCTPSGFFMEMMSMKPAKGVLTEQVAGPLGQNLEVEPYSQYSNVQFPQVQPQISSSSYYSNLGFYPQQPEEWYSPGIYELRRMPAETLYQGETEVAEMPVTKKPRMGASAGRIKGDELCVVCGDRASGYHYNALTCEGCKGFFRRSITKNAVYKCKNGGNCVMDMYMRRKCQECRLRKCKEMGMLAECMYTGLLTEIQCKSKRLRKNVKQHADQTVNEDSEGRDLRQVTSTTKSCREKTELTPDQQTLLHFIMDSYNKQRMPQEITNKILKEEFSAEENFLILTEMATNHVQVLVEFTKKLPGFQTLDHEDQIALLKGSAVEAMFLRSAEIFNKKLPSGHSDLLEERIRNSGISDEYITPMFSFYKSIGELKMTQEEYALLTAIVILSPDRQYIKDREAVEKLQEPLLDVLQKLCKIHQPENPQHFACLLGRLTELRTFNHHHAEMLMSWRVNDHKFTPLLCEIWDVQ
How it was run: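 HepG2 cells were cotransfected with pSG5-FXR, pSG5-RXR, the IR1-containing p(hsp27)-TK-LUC reporter and a Renilla vector (pGL4.70). 24 h after transfection they were stimulated for 18 h with 10 μM CDCA plus 50 μM compound. Lysates were read for luciferase. Data are the RLU/RRU ratio, mean ± standard error, compared with CDCA and untreated cells.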

HEK-293T = test: Toxicity against HEK293T cells at 50 uM; assay type: cell-based; settings: human
[6] = biological target: T2, G-protein coupled bile acid receptor 1 (Homo sapiens) (UniProt Q8TDU6); test: (§2) Agonist activity at human GPBAR1 expressed in HEK293T cells assessed as stimulation of cAMP response element-mediated receptor transactivation by luciferase reporter gene assay; assay type: functional, cell-based; settings: HEK-293T
T2 sequence (whole entry): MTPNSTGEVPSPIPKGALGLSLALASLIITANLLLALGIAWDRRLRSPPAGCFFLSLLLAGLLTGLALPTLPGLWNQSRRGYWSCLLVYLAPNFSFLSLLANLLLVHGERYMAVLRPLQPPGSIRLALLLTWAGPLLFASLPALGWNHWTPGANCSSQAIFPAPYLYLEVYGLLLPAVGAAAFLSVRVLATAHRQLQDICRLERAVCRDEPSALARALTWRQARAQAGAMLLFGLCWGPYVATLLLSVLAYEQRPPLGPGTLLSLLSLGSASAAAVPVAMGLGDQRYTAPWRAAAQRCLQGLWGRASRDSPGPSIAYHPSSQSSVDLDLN
How it was run: (§3)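 HEK-293T cells were cotransfected with a CRE-driven luc2P reporter (pGL4.29), pCMVSPORT6-human GP-BAR1 and a Renilla vector. 24 h after transfection they were stimulated for 18 h (10 μM single point; 0.1, 1 and 10 μM for EC50). Lysates were read for luciferase as a measure of intracellular cAMP rise, with TLCA 10 μM as reference. Data are mean ± standard error of at least three determinations in duplicate.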

[7] = biological target: T3, G-protein coupled bile acid receptor 1 (Homo sapiens, UniProt Q8TDU6); test: as §2; assay type: functional, cell-based, HEK-293T; how it was run: as §3
T3 sequence (Q8TDU6 whole entry): T2 sequence (whole entry)

Mus musculus [8] = test: Induction of FXR-mediated OST mRNA expression in CD1 mouse liver at 64 mg/kg, po measured 3 to 24 hrs post dose by real-time PCR method; assay type: functional, organism-based; set-up: dose 64 mg/kg; how it was run: as §1
Mus musculus [9] = test: Induction of FXR-mediated BSEP mRNA expression in CD1 mouse liver at 64 mg/kg, po measured 3 to 24 hrs post dose by real-time PCR method; assay type: functional, organism-based; set-up: dose 64 mg/kg; how it was run: as §1
Mus musculus [10] = test: Induction of GPBAR1-mediated pro-glucagon-1 mRNA expression in CD1 mouse intestine at 64 mg/kg, po measured 6 hrs post dose by real-time PCR method; assay type: functional; how it was run: as §1
Mus musculus [11] = test: Increase in plasma bile acid level in CD1 mouse model of ANIT-induced cholestasis at 16 mg/kg, po
Mus musculus [12] = test: Increase in plasma tauro-cholic acid level in CD1 mouse model of ANIT-induced cholestasis at 16 mg/kg, po
Mus musculus [13] = test: Increase in plasma tauro-muricholic acid level in CD1 mouse model of ANIT-induced cholestasis at 16 mg/kg, po

In the case of `C[C@H](CCC(=O)O)[C@H]1CC[C@H]2[C@@H]3[C@@H](O)C[C@@H]4C[C@H](O)CC[C@]4(C)[C@H]3CC[C@]12C`, the Activity (Mus musculus [1]) is reported as “Active”, the Activity (Mus musculus [2]) is reported as “Active” and the Activity (Mus musculus [3]) is reported as “inactive”. The Activity (Mus musculus [4]) was “inactive”.

In the case of `C[C@H](CCCCC(=O)O)[C@H]1CC[C@H]2[C@@H]3[C@H](O)C[C@@H]4C[C@H](O)CC[C@]4(C)[C@H]3CC[C@]12C`, the Activity [5] is reported as “Active” and the Activity (HEK-293T) is reported as “Toxic”.

With `C[C@H](CCO)[C@H]1CC[C@H]2[C@@H]3[C@@H](O)C[C@@H]4C[C@H](O)CC[C@]4(C)[C@H]3CC[C@]12C` the Activity [6] was “Dose-dependent effect” and the EC50 [7] was 24.4 µM.

For `C[C@H](CCCCC(=O)O)[C@H]1CC[C@H]2[C@@H]3[C@@H](O)C[C@@H]4C[C@H](O)CC[C@]4(C)[C@H]3CC[C@]12C`, the Activity [6] was “Dose-dependent effect”, the EC50 [7] was 17.2 µM and the Activity (Mus musculus [8]) was “inactive”. For the same compound, the Activity (Mus musculus [9]) was “inactive”, the “fold change (FC)” value (Mus musculus [10]) was 2 and the Activity (Mus musculus [11]) was “Active”. The Activity (Mus musculus [12]) was “Active” and the Activity (Mus musculus [13]) was “Active”.
